pKi: −log10 of the molar value. Blank lines part the entries; values can stand above or below the compound they belong to.
Legend:
[1] = target: T1, Adrenergic receptor alpha-1 (Rattus norvegicus, UniProt P15823+P23944+P43140); assay: Binding affinity against Alpha-1 adrenergic receptor by displacing [3H]-prazosin radioligand in rat cortex membrane; format: cell membranes, Brain
T1 sequence (P15823 whole entry): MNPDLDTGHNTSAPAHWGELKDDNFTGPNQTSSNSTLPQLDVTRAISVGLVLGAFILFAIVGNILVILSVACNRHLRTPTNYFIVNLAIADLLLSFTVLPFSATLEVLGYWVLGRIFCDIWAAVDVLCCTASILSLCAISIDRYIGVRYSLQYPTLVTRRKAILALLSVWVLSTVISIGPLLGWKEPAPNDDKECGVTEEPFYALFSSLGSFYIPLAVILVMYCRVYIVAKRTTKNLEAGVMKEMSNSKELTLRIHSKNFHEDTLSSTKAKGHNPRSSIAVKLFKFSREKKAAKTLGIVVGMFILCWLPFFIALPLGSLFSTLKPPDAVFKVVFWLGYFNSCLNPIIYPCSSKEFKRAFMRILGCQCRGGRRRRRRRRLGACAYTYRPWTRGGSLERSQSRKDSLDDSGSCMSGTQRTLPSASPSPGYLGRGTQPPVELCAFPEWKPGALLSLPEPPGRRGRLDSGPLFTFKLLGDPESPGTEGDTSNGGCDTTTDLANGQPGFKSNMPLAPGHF
T1 sequence (P23944 whole entry): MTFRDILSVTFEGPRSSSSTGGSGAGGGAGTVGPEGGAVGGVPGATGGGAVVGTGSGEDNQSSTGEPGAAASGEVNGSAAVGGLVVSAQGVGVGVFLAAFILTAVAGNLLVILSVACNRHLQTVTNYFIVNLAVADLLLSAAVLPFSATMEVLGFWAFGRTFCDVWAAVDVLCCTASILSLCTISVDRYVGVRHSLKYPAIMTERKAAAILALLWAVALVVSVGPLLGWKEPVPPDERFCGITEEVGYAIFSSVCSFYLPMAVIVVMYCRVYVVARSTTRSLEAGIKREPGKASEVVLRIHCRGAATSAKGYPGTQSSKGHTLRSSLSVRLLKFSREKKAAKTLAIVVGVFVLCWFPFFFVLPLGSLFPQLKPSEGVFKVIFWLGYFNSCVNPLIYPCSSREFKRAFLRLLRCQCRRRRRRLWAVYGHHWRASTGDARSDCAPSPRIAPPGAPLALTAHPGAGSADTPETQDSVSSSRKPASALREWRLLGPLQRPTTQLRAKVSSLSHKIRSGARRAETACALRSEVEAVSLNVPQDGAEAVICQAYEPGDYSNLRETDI
T1 sequence (P43140 whole entry): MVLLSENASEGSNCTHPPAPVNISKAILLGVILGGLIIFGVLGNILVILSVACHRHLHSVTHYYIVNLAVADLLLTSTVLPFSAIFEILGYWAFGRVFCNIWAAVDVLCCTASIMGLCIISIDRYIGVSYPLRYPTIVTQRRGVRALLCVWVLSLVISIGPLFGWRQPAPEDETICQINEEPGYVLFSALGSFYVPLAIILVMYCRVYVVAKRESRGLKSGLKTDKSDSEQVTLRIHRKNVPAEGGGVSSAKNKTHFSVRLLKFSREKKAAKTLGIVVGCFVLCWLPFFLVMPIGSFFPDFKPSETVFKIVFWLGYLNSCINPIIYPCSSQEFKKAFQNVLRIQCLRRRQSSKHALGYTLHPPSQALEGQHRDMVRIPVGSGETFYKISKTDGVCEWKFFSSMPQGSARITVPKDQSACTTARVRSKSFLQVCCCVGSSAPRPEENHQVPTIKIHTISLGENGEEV
Summary of the method: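 Rat cerebral cortex membranes washed in 50 mM Tris-HCl pH 7.7 with 5 mM EDTA, stored at –80 °C, then assayed in 50 mM Tris-HCl pH 7.7 (0.2–0.3 mg protein). Incubation 60 min at 25 °C with 0.1 nM [3H]prazosin; nonspecific binding defined with 1 μM prazosin. Seven displacer concentrations in triplicate, GF/C filtration. IC50 by log-probit, Ki by Cheng–Prusoff (Kd 0.24 nM).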

[2] = target: T2, 5-hydroxytryptamine receptor 1A (Rattus norvegicus, UniProt P19327); assay: Binding affinity against 5-hydroxytryptamine 1A receptor by displacing [3H]8-OH-DPAT radioligand in rat cortex membrane; format: cell membranes
T2 sequence (P19327 whole entry): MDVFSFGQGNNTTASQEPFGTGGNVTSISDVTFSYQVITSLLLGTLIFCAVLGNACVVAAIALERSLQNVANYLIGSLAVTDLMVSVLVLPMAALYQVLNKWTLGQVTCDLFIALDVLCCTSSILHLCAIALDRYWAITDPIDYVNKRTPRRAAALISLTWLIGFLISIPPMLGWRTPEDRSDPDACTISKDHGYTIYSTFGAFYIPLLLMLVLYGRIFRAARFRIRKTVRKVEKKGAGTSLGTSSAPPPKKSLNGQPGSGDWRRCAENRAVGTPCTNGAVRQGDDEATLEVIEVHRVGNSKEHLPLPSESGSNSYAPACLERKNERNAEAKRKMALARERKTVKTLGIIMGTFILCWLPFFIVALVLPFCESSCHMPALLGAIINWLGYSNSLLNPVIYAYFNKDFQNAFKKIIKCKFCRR
Summary of the method: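 Rat cortex membranes, pre-incubated 10 min at 37 °C to remove endogenous 5-HT, stored at –80 °C, then resuspended in 50 mM Tris-HCl pH 7.4 (0.2–0.3 mg protein). GF/C filtration, scintillation counting.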

[3] = target: T3, Adrenergic receptor alpha-2 (Rattus norvegicus, UniProt P22086+P19328+P22909); assay: Binding affinity against Alpha-2 adrenergic receptor by displacing [3H]rauwolscine radioligand in rat cortex membrane; format: cell membranes, Brain
T3 sequence (P22086 whole entry): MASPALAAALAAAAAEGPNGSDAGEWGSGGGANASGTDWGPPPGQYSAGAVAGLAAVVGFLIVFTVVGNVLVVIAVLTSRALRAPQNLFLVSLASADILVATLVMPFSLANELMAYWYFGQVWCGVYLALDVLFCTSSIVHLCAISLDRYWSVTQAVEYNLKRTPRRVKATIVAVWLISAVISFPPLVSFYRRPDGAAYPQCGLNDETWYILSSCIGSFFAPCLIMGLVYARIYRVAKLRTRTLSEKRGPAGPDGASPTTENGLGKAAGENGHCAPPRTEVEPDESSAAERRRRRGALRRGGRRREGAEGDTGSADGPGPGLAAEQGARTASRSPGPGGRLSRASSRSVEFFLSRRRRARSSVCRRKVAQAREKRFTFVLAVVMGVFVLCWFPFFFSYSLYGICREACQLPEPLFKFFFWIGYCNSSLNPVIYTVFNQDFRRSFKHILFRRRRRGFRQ
T3 sequence (P19328 whole entry): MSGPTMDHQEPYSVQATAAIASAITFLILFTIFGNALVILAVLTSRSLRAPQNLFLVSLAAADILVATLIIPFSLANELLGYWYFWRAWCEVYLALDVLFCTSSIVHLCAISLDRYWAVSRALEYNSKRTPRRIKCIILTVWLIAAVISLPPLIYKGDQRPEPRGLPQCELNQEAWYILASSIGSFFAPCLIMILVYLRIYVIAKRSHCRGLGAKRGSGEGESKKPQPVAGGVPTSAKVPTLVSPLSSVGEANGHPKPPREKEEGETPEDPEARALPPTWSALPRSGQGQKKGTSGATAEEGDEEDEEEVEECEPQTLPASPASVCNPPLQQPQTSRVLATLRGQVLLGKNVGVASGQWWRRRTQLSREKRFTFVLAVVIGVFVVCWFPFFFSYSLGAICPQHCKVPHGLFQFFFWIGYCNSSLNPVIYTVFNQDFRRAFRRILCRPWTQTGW
T3 sequence (P22909 whole entry): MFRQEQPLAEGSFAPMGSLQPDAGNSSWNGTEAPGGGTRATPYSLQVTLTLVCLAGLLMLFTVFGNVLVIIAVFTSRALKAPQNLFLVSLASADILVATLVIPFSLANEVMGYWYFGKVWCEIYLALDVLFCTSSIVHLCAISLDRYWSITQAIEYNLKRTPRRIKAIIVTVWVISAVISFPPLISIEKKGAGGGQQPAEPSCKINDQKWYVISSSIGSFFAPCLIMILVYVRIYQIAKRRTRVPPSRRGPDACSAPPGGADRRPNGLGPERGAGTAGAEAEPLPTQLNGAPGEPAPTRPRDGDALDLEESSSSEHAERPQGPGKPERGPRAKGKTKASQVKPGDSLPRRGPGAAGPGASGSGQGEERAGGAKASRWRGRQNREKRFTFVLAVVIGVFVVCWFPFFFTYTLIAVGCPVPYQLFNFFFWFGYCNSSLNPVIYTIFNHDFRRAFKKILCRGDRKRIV

[4] = target: T1, Adrenergic receptor alpha-1; assay: Intrinsic activity for displacement of [3H]prazosin from Alpha-1 adrenergic receptor of rat cerebral cortex membrane in the presence of 1 nM GTP; format: tissue-based
Summary of the method: (§1)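 [3H]prazosin competition on rat cerebral cortex membranes, run with and without GTP (1 nM in table footnote, 1 mM in text). The GTP shift is the ratio of the affinity constant with GTP to that without. Values are means ± SEM of three experiments.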

[5] = target: T1, Adrenergic receptor alpha-1; assay: Intrinsic activity for displacement of [3H]prazosin from Alpha-1 adrenergic receptor of rat cerebral cortex membrane in the absence of 1 nM GTP; format: tissue-based; summary of the method: as §1
[6] = target: T1, Adrenergic receptor alpha-1; assay: Binding affinity against Alpha-1 adrenergic receptor by displacing [3H]prazosin radioligand in rat cortex membrane.; format: cell membranes, Brain

SMILES: COc1ccccc1N1CCN(CCCCCn2nc(-n3ccnc3)ccc2=O)CC1
- Ki [1]: 37.5 nM
- pKi [2]: 6.65
- Ki [3]: 427 nM

SMILES: COc1ccccc1N1CCN(CCn2nc(-n3ccnc3)ccc2=O)CC1
- Ki [1]: 237 nM
- Ki [3]: 1492 nM

SMILES: O=c1ccc(-n2ccnc2)nn1CCCCCN1CCN(c2ccccc2Cl)CC1
- Ki [1]: 23.3 nM
- pKi [2]: 6.49
- Ki [3]: 134 nM

SMILES: O=c1ccc(-n2ccnc2)nn1CCCCCCN1CCN(c2ccccc2Cl)CC1
- Ki [1]: 29.7 nM
- Ki [3]: 138 nM

SMILES: O=c1ccc(-n2ccnc2)nn1CCCN1CCN(c2ccccc2Cl)CC1
- pKi [2]: 6.21

SMILES: COc1ccccc1N1CCN(CCCCCCn2nc(-n3ccnc3)ccc2=O)CC1
- Ki [1]: 52.5 nM
- Ki [3]: 131 nM

SMILES: COc1ccccc1N1CCN(CCCCCCCn2nc(-n3ccnc3)ccc2=O)CC1
- pKi [2]: 7.01
- Ki [3]: 76.5 nM
- Ki [6]: 6 nM

SMILES: COc1ccccc1N1CCN(CCn2nc(-n3ccc4ccccc43)ccc2=O)CC1
- Ki [1]: 22.7 nM
- pKi [2]: 6.51
- Ki [3]: 1098 nM

SMILES: COc1ccccc1N1CCN(CCCCCCCn2nc(-n3ccc4ccccc43)ccc2=O)CC1
- pKi [2]: 6.74
- Ki [3]: 306 nM
- Ki [6]: 1.1 nM

SMILES: O=c1ccc(-n2ccnc2)nn1CCN1CCN(c2ccccc2Cl)CC1
- Ki [1]: 472 nM
- Ki [3]: 2072 nM

SMILES: O=c1ccc(-n2ccnc2)nn1CCCCN1CCN(c2ccccc2Cl)CC1
- Ki [1]: 24.6 nM
- Ki [3]: 65.2 nM

SMILES: COc1ccccc1N1CCN(CCCn2nc(-n3ccnc3)ccc2=O)CC1
- pKi [2]: 6.33

Next, values leading:

- Ki [1]: 70.4 nM
- pKi [2]: 6.00
- Ki [3]: 265 nM
SMILES: O=c1ccc(-n2cnc3ccccc32)nn1CCN1CCN(c2ccccc2Cl)CC1

- Ki [1]: 6.4 nM
- pKi [2]: 6.97
- Ki [3]: 113 nM
SMILES: COc1ccccc1N1CCN(CCCCCCn2nc(-n3cnc4ccccc43)ccc2=O)CC1

- Ki [1]: 15.1 nM
- pKi [2]: 6.21
- Ki [3]: 31.5 nM
SMILES: O=c1ccc(-n2cnc3ccccc32)nn1CCCCCCN1CCN(c2ccccc2Cl)CC1

- pKi [2]: 6.50
- Ki [4]: 0.97 nM
- Ki [5]: 1.2 nM
SMILES: COc1ccccc1N1CCN(CCCCn2nc(-n3cnc4ccccc43)ccc2=O)CC1

- Ki [1]: 33 nM
- pKi [2]: 6.27
- Ki [3]: 350 nM
SMILES: COc1ccccc1N1CCN(CCn2nc(-n3cnc4ccccc43)ccc2=O)CC1

- pKi [2]: 6.42
SMILES: COc1ccccc1N1CCN(CCCn2nc(-n3cnc4ccccc43)ccc2=O)CC1

- Ki [1]: 1.7 nM
- Ki [3]: 89.8 nM
SMILES: COc1ccccc1N1CCN(CCCCCCCn2nc(-n3cnc4ccccc43)ccc2=O)CC1

- pKi [2]: 6.34
SMILES: O=c1ccc(-n2cnc3ccccc32)nn1CCCN1CCN(c2ccccc2Cl)CC1

- Ki [1]: 2.8 nM
- pKi [2]: 6.29
- Ki [3]: 104 nM
SMILES: COc1ccccc1N1CCN(CCCCCCn2nc(-n3ccc4ccccc43)ccc2=O)CC1

- Ki [1]: 1.3 nM
- pKi [2]: 6.74
- Ki [3]: 5.8 nM
SMILES: O=c1ccc(-n2cnc3ccccc32)nn1CCCCN1CCN(c2ccccc2Cl)CC1

- Ki [1]: 6.8 nM
- pKi [2]: 6.85
- Ki [3]: 95.6 nM
SMILES: COc1ccccc1N1CCN(CCCCCn2nc(-n3ccc4ccccc43)ccc2=O)CC1

- Ki [1]: 4.5 nM
- pKi [2]: 6.45
- Ki [3]: 127 nM
SMILES: O=c1ccc(-n2cnc3ccccc32)nn1CCCCCN1CCN(c2ccccc2Cl)CC1

- Ki [1]: 3.2 nM
- pKi [2]: 6.99
- Ki [3]: 170 nM
SMILES: COc1ccccc1N1CCN(CCCn2nc(-n3ccc4ccccc43)ccc2=O)CC1

- Ki [1]: 3.1 nM
- pKi [2]: 6.90
- Ki [3]: 30.5 nM
SMILES: COc1ccccc1N1CCN(CCCCCn2nc(-n3cnc4ccccc43)ccc2=O)CC1

- Ki [1]: 1 nM
- pKi [2]: 6.74
- Ki [3]: 10.3 nM
SMILES: O=c1ccc(-n2cnc3ccccc32)nn1CCCCCCCN1CCN(c2ccccc2Cl)CC1

— ChEMBL document CHEMBL1135543, “Alpha(1)-adrenoceptor antagonists. 4. Pharmacophore-based design, synthesis, and biological evaluation of new imidazo-, benzimidazo-, and indoloarylpiperazine derivatives” (J Med Chem, 2002)
